From PMC4834983 (Journal of medicinal chemistry, 2015)

What was measured:
pStat3 = assay: Immunoblots of tumor tissue lysates from treated mice; format: in vivo, mouse; conditions: four-to-five cases out of six
How it was run: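 After oral dosing, lysates of residual subcutaneous U251MG tumour tissue from treated and 1% DMSO vehicle mice. Immunoblotted for pStat3 and Stat3, with GAPDH as loading reference.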

NIH3T3 cells = assay: Colony survival assay; format: cell-based, mouse; conditions: 2.5 μM or less
How it was run: (§1)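 Cells seeded as single cells at 250 per well and treated once the next day with test compound (0–5 μM) for 72 h. Grown until large colonies were visible: 1 week for NIH3T3, 2 weeks for U251MG. Colonies stained with crystal violet for 4 h and counted.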

G22 cells [1] = assay: 3D spheroid assay; format: cell-based, human; conditions: 5 μM, treated once
U251MG cells [2] = assay: Cell cycle distribution analysis; format: cell-based, human; conditions: 15 h treatment
How it was run: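 U251MG cells synchronised by double thymidine block (2 mM) and released for 9 h, then given DMSO or 8 μM test compound for 15 h. Fixed overnight at −20 °C in 70% ethanol/3% FBS in PBS. Stained in PI/RNase buffer for 15 min at room temperature, then DNA content measured by flow cytometry.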

MCF-7 cells = assay: CyQuant cell proliferation assay; format: cell-based; conditions: Homo sapiens, MCF7, 72 h, read-out: IC50 cell proliferation MCF-7
How it was run: (§2)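 CyQuant DNA-dye proliferation assay on cultured cells after 72 h exposure to test compound. Viability expressed relative to DMSO-treated control cells.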

G12 cells = assay: Growth of glioma patient-derived xenograft cells in vitro; format: cell-based; conditions: Homo sapiens, read-out: inhibitory activity against G12 cell growth
NIH3T3/v-Src fibroblasts = assay: Trypan blue exclusion viable cell counting; format: cell-based, mouse; conditions: 1 and 2.5 μM
How it was run: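 Cells in culture treated once with increasing concentrations of test compound for 0–96 h. Harvested every 24 h, and viable cells counted by trypan blue exclusion under phase-contrast microscopy.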

Stat1:Stat1 = target: T1, Stat1:Stat1 (Mus musculus, UniProt P42225); assay: Cell-free EMSA, EGF-stimulated NIH3T3/hEGFR nuclear extracts; format: biochemical; conditions: 5 μM, 30 min pre-incubation
T1 sequence (P42225 2-749 limits assumed): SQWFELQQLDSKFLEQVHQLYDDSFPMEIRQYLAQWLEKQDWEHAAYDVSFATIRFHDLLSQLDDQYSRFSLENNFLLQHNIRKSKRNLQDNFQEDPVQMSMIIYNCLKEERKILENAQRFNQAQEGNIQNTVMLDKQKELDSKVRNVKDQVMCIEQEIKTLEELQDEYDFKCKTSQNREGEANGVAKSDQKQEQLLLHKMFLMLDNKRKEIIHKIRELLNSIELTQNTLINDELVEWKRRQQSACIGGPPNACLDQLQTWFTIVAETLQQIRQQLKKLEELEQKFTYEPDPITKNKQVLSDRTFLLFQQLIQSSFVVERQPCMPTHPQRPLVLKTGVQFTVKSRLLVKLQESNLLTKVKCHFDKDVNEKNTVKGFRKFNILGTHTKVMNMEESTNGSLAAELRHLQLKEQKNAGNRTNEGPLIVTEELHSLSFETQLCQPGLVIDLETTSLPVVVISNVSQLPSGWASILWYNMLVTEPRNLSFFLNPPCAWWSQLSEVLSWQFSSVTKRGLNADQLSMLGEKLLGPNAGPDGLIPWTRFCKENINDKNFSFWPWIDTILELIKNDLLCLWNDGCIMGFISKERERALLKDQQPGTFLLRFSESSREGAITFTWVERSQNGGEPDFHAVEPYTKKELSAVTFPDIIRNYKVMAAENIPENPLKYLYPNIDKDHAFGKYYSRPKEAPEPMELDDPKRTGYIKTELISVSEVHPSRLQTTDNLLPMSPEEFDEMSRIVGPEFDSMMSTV
How it was run: (§3)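 Nuclear extracts from EGF-stimulated NIH3T3/hEGFR fibroblasts, containing active Stat1, Stat3 and Stat5, preincubated with 5 μM test compound for 30 min at room temperature. Then incubated 30 min with 32P-labelled probe before EMSA: hSIE (Stat1/Stat3 binding) or MGFe (bovine β-casein element; Stat1/Stat5 binding). STAT:DNA bands quantified as percent of control.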

pErk1/2MAPK = assay: Immunoblotting, EGF-stimulated NIH3T3/hEGFR fibroblasts; format: cell-based, mouse; conditions: 5 μM pre-treatment
How it was run: (§4)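 NIH3T3/hEGFR fibroblasts pretreated with or without 5 μM test compound for 3 h, then stimulated with 1 μg/ml EGF for 12 min. Whole-cell lysates, equal total protein, immunoblotted for pStat1/Stat1, pStat5/Stat5 and pErk1/2/Erk1/2.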

pStat1 = assay: as above; format: cell-based, mouse; conditions: 5 μM pre-treatment
How it was run: as §4

Stat5:Stat5 = assay: Cell-free EMSA, EGF-stimulated NIH3T3/hEGFR nuclear extracts, MGFe probe; format: biochemical, mouse; conditions: 5 μM, 30 min pre-incubation
How it was run: as §3

SF295 cells = assay: CyQuant cell proliferation assay; format: cell-based; conditions: Homo sapiens, SF-295, 72 h, read-out: IC50 cell proliferation SF295
How it was run: as §2

U251MG cells [3] = assay: Colony survival assay; format: cell-based, human; conditions: 1 μM, treated once
How it was run: as §1

U373MG cells = assay: CyQuant cell proliferation assay; format: cell-based; conditions: Homo sapiens, U373 MG, 72 h, read-out: IC50 cell proliferation U373MG
How it was run: as §2

U251MG cells [4] = assay: Scratch assay for migration; format: cell-based, human; conditions: 5 μM, 19-h treatment
How it was run: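 Sub-confluent U251MG monolayers wounded with pipette tips and treated once with test compound (0–5 μM) or DMSO vehicle. Cells allowed to migrate into the denuded area over 19 h, then imaged by microscopy at 10×.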

MDA-MB-231 cells = assay: CyQuant cell proliferation assay; format: cell-based, human; conditions: Homo sapiens, MDA-MB-231, 72 h, read-out: IC50 cell proliferation MDA-MB-231
How it was run: as §2

G22 cells [5] = assay: Growth of glioma patient-derived xenograft cells in vitro; format: cell-based; conditions: Homo sapiens, read-out: inhibitory activity against growth of G22 cells
U251MG cells [6] = assay: BrdU incorporation assay; format: cell-based, human; conditions: 5 μM, at 24 h
How it was run: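 U251MG cells on glass coverslips exposed to DMSO or 5 μM test compound for 3–24 h. BrdU (10 micromolar) added for the final 2 h. Fixed in 4% paraformaldehyde for 10 min, stained with anti-BrdU antibody and counterstained with DAPI. Imaged by fluorescence microscopy, and cells counted.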

[7] = system: U251MG subcutaneous tumor xenografts; assay: Subcutaneous glioma xenograft tumor growth; format: in vivo, mouse; conditions: 2 mg/kg, oral gavage, 33 days
How it was run: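 Female athymic nude mice, 4 weeks old, injected subcutaneously in the left flank with 7.3 ×10^6 U251MG cells in PBS/matrigel. At 20 days (tumours 170–250 mm3), mice grouped by matched mean tumour size. Dosed 2 mg/kg by oral gavage in 1% DMSO vehicle, three times weekly, for 33 days. Caliper volumes (V = 0.52 × a2 × b) and body weights recorded; paired t test against vehicle.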

C/C=C(\C)C(=O)OCC1=C2/C(=C\[C@@]3(C)CC[C@](O)(O3)[C@H](C)C[C@@H]2O)OC1=O [Compound 22]
pStat3 and Stat3 levels in residual tumor tissues (pStat3): lower
effects on NIH3T3 colony numbers (NIH3T3 cells): moderate or none
3D spheroid growth (G22 cells [1]): decreased 3D spheroid growth
cell cycle distribution (U251MG cells [2]): induced G2/M accumulation
IC50 (MCF-7 cells): 4.8 to 9.6 µM
inhibition at 5 µM (G12 cells): 25 to 35%
growth of NIH3T3/v-Src over normal NIH3T3 fibroblasts (NIH3T3/v-Src fibroblasts): preferential inhibition of growth
effect on Stat1:Stat1 activity, cell-free EMSA (Stat1:Stat1): weak effects
effect on EGF-stimulated pErk1/2MAPK levels (pErk1/2MAPK): no effect
effect on EGF-stimulated pStat1 levels (pStat1): no effect
effect on Stat5:Stat5 activity, cell-free EMSA (Stat5:Stat5): weak effects
IC50 (SF295 cells): 7.4 to 18.3 µM
U251MG colony formation (U251MG cells [3]): completely inhibited
IC50 (U373MG cells): 6.6 to 8.2 µM
migration into the denuded area (U251MG cells [4]): slowed migration
IC50 (MDA-MB-231 cells): 5.2 to 9.1 µM
inhibition at 5 µM (G22 cells [5]): 45 to 60%
cell proliferation measured by BrdU incorporation (U251MG cells [6]): significantly impaired
growth of subcutaneous U251MG xenografts [7]: inhibited growth
